Results taken from ChEMBL document CHEMBL1131058, “Studies on quinazolines and 1,2,4-benzothiadiazine 1,1-dioxides. 8.1, 2 synthesis and pharmacological evaluation of tricyclic fused quinazolines and 1,2,4-benzothiadiazine 1,1-dioxides as potential alpha1-adrenoceptor antagonists” (J Med Chem, 1998).

Legend:
[1] = biological target: Sodium channel alpha subunits; brain (Types I, II, III) (Rattus norvegicus, UniProt P04775+P04774+P08104); experiment: Displacement of [3H]batrachotoxin from rat brain sodium channel; assay type: tissue-based
Summary of the method: (§1)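 Radioligand competition binding was done by an outside contract lab (Pan Lab). Inhibition constants (Ki) were derived from displacement of the stated tritiated ligand. Each compound was tested at 10 µM. Where inhibition at that concentration stayed below 50%, no Ki was reported.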

[2] = biological target: T1, Adrenergic receptor alpha-2 (Rattus norvegicus, UniProt P22086+P19328+P22909); experiment: Displacement of clonidine from Alpha-2 adrenergic receptor in rat brain cortex; assay type: tissue-based
T1 sequence (P22086 whole entry): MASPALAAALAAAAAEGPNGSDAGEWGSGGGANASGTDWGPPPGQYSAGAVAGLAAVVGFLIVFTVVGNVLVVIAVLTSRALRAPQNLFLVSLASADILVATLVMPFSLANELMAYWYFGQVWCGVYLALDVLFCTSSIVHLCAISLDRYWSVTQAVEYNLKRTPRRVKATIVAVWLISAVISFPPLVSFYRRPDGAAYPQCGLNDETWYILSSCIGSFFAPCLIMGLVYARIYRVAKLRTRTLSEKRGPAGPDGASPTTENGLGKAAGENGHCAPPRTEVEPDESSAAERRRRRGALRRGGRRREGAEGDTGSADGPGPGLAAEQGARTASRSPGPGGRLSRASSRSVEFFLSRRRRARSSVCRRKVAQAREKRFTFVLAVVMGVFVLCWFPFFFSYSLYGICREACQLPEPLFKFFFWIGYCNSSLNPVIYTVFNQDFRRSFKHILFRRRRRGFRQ
T1 sequence (P19328 whole entry): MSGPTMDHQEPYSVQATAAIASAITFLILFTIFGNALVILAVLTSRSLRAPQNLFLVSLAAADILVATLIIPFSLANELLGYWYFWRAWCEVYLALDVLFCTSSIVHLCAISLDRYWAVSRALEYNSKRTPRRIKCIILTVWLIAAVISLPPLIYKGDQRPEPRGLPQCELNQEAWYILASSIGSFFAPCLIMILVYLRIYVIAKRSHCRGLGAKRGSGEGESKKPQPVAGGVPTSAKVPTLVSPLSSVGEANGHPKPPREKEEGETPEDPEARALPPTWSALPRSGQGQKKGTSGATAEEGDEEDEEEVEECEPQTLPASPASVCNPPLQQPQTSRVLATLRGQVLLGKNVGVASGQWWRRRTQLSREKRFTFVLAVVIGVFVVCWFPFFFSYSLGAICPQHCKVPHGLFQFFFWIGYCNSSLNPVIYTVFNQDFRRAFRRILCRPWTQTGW
T1 sequence (P22909 whole entry): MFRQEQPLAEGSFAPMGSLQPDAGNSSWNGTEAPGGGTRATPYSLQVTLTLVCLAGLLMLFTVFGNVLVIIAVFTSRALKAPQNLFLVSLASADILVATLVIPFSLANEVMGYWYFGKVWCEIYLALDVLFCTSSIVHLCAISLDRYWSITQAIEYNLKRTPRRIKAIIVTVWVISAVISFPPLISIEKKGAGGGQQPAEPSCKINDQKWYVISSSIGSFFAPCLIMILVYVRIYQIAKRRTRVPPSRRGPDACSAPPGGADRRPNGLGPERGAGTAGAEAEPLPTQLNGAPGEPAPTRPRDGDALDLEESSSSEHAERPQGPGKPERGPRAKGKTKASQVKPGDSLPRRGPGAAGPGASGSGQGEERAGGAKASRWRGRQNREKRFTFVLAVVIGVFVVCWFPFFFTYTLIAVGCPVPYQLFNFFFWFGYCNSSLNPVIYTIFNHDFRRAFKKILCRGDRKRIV
Summary of the method: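 α2 competition binding run in triplicate with 1 nM [³H]clonidine plus 10 mM MgCl₂ in Tris pH 7.4, 30 min at room temperature. Test compounds at 1-100 µM. Nonspecific binding defined with 10 µM clonidine. Membranes collected on GF/B filters and washed twice with cold Tris. Protein 300-400 µg per assay. Ki given as mean ± SEM of 3-6 experiments.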

[3] = biological target: 5-hydroxytryptamine receptor 1A (Rattus norvegicus) (UniProt P19327); experiment: Compound is evaluated for binding affinity towards 5-hydroxytryptamine 1A receptor using [3H]-8-OH- -DPAT in rat brain cortex at 10 uM; assay type: tissue-based
5-hydroxytryptamine receptor 1A (Rattus norvegicus), sequence (P19327 whole entry): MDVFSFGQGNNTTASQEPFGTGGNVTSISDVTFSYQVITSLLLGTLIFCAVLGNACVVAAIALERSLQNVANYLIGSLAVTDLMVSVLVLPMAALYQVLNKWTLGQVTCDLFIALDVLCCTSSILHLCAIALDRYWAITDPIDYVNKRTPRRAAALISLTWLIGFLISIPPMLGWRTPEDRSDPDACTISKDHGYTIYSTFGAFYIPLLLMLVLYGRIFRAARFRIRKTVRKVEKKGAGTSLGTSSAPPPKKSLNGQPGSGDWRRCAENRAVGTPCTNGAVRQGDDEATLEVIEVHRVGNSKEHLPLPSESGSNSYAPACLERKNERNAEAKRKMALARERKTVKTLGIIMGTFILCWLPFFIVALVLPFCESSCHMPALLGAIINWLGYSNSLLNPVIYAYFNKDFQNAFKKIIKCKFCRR
Summary of the method: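 Single-concentration screen at 10 µM in contract radioligand binding assays. Records whether inhibition of specific radioligand binding stayed below 50%.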

Sigma 2 receptor [4] = experiment: Binding affinity towards Sigma 2 receptor using [3H]ifenprodil in rat brain; assay type: tissue-based
Summary of the method: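 Contract radioligand competition binding. Sources: 5-HT1 and 5-HT1A in rat brain cortex; 5-HT2 and σ2 in rat brain; σ in guinea pig brain; D2, rhD2 and rhD3 in CHO cells with [³H]spiperone; H1 in guinea pig lung with [³H]pyrilamine. Inhibition constants reported; no constant given where inhibition at 10 µM was below 50%.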

Sigma 2 receptor [5] = experiment: Binding affinity towards Sigma 2 receptor using [3H]ifenprodil in rat brain at 10 uM; assay type: tissue-based; summary of the method: as §1
[6] = biological target: T2, Alpha-2B adrenergic receptor (Homo sapiens, UniProt P18089); experiment: Compound is evaluated for binding affinity towards Alpha-2B adrenergic receptor using [3H]yohimbine
T2 sequence (P18089 whole entry): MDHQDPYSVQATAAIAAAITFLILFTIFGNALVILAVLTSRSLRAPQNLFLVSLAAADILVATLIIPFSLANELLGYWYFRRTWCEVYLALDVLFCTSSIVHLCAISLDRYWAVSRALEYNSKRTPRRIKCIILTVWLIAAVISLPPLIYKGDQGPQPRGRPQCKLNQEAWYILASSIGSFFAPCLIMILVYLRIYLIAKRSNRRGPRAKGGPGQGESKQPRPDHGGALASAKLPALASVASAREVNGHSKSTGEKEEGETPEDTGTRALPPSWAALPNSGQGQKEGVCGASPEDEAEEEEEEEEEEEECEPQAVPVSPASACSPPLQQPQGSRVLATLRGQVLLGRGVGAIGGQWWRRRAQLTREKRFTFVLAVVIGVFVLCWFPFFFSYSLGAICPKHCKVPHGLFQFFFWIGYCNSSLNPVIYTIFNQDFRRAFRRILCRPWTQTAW

[7] = biological target: T3, Alpha-2A adrenergic receptor (Homo sapiens, UniProt P08913); experiment: Compound is evaluated for binding affinity towards Alpha-2A adrenergic receptor using [3H]MK912
T3 sequence (P08913 whole entry): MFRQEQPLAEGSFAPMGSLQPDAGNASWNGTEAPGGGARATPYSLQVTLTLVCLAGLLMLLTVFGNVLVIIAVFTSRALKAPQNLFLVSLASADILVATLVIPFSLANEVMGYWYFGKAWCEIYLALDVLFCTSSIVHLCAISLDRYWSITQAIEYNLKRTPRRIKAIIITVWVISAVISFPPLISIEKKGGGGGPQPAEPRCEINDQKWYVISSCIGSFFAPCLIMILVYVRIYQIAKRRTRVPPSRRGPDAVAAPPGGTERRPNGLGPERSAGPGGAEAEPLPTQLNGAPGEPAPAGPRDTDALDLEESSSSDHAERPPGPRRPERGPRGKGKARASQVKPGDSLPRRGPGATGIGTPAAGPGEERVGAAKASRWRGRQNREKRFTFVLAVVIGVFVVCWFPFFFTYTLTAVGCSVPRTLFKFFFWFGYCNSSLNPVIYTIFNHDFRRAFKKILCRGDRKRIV

## COc1ccccc1N1CCN(CC2CN=C3c4ccccc4N=C(SC)N32)CC1 (stereo unspecified)
[1]
  Ki: 404 nM

## COc1ccccc1N1CCN(Cc2cn3c(O)nc4ccccc4c3n2)CC1
[1]
  Ki: 4810 nM
[2]
  Ki: 6760 nM
[3]
  inhibition: < 50%
Sigma 2 receptor [4]
  Ki: 4880 nM

## COc1ccccc1N1CCN(Cc2cnc3c4ccccc4nc(O)n23)CC1
[1]
  Ki: 5380 nM
[2]
  Ki: 7830 nM
Sigma 2 receptor [5]
  inhibition: < 50%

## COc1ccccc1N1CCN(C[C@H]2CN=C3c4ccccc4N=C(SC)N32)CC1
[6]
  Ki: 376 nM
[7]
  Ki: 872 nM

## COc1ccccc1N1CCN(C[C@@H]2CN=C3c4ccccc4NC(=O)N32)CC1
[6]
  Ki: 9300 nM

## Oc1nc2ccccc2c2ncc(CN3CCN(c4ccccc4Cl)CC3)n12
[1]
  Ki: 2460 nM
[2]
  Ki: 2720 nM
[3]
  inhibition: < 50%
Sigma 2 receptor [4]
  Ki: 3050 nM

## COc1ccccc1N1CCN(C[C@@H]2CN=C3c4ccccc4N=C(SC)N32)CC1
[7]
  Ki: 3000 nM

## COc1ccccc1N1CCN(C[C@H]2CN=C3c4ccccc4NC(=O)N32)CC1
[6]
  Ki: 116 nM
[7]
  Ki: 444 nM

## COc1ccccc1N1CCN(CC2CN3C(=O)Nc4ccccc4C3=N2)CC1 (stereo unspecified)
[6]
  Ki: 253 nM
Sigma 2 receptor [5]
  inhibition: < 50%
[7]
  Ki: 547 nM
